# In the library only some 2.1% were active in any assay of this set; here they are far more common.
# Dynein cargo inh – dynein cargo transport inhibition; 3617.4 mouse cells, GR-EGFP nuclear translocation imaging; test concentration mostly 20 µM; stimulated with dexamethasone, 1 µM; stronger effect = lower value; z-score, hits read low; 220,000 compounds, 0.47% hits;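 active means plate z-score of nuclear minus cytoplasmic receptor signal below a set negative limit, without overly bright fluorescence or cell loss, cut at about -3.5 in these data, passing the limit was not always enough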;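 further: z-score of nuclear minus cytoplasmic ring GR-EGFP intensity difference per well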
#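 Buffer or medium: tet-free medium with charcoal-stripped serum / Also added: dexamethasone agonist, 1.0 µM final, for 30 min / Timing: induction 48 h, compound 1 h, agonist 30 min / Measured by: high-content fluorescence imaging after fixation / Read-out: nuclear-to-cytoplasmic GR-EGFP distribution per well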
# Ins promoter up – MIN6 insulin promoter up-regulation; MIN6 insulin promoter-GFP reporter, high-content imaging; stronger effect = higher value; z-score at 5 µM; 190,000 compounds, 0.3% hits;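 active means z-score above 3 at 5 µM with at least 500 cells counted in the well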
# Autophagy mod – modulators of autophagy. MEF GFP-LC3 puncta imaging; test concentration mostly 10 µM. calls only at 10 µM (by protocol). 190,000 compounds, 0.98% hits. AID 463193;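 active means percentage of spot-positive cells more than 3 SD above its plate mean, without a fluorescence outlier flag or 80% toxicity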;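 further: spot-positive cell cutoff set from DMSO-treated cells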
# INS promoter inh – TRM-6 insulin promoter activity inhibition; TRM-6 cells, insulin promoter-eGFP reporter, imaging; reporter expression induced with tamoxifen; 130,000 compounds, 0.9% hits; inhibition, % at 2 µM;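 active means inhibition above the mean plus 3 SD, with well images judged a real hit on visual review, cut at about 60% in these data, passing the limit was not always enough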
# PERK inhibitor – inhibitors of human PERK kinase; CHO PERK-DD fusion, SEAP luminescence translation reporter; inhibition, % at 5.6 µM; 220,000 compounds, 0.17% hits; AID 1416;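 active means inhibition above the mean inhibition of all tested compounds plus 3 SD, set separately per screening campaign, cut at about 2.9% in these data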;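 further: PERK kinase domain activated by AP20187 dimerizer at 100 nM; 0% = DMSO with dimerizer and 100% = rapamycin at 8.4 µM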
# Target sequence (Q9NZJ5 whole entry, looked up, the tested form may be a part): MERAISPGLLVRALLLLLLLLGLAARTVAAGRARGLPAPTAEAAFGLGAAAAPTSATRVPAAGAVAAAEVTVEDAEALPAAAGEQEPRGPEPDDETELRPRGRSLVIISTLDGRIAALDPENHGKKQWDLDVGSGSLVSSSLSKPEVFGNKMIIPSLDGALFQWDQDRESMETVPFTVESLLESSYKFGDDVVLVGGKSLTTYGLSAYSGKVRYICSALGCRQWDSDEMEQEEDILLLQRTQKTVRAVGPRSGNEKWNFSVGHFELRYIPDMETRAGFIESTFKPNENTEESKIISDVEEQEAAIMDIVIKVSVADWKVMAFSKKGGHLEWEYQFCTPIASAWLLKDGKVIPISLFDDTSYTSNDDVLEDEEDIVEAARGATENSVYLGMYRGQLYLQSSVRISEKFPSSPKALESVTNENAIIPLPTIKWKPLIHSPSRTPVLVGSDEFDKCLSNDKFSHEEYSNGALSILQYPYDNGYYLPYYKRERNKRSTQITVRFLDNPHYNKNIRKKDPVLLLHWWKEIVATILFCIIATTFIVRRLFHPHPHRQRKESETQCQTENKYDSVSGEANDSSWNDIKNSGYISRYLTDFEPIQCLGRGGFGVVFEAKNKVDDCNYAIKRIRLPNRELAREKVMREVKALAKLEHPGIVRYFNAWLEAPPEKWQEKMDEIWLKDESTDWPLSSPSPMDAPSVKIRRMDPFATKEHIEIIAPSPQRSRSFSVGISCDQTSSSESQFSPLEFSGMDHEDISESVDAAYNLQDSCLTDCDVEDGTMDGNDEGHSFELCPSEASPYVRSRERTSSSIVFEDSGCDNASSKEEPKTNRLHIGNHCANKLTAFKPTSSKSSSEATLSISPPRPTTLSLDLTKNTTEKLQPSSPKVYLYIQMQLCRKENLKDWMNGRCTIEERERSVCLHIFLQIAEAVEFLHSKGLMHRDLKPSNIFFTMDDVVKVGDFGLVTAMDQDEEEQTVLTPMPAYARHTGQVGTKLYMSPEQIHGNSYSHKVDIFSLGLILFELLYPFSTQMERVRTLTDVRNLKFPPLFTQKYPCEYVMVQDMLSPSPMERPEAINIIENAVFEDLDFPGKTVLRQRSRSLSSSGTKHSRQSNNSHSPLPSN
# Numbers without * were called inactive; i = inactive; ? = inconclusive; · = not tested or not shown; + = active, no number.
SMILES,Dynein cargo inh,Ins promoter up,Autophagy mod,INS promoter inh,PERK inhibitor
CCOc1ccccc1NC(=S)N1CCC(NC(=O)C(C)(C)C)CC1,0.32,0.69,i,·,0
CCCc1cc(NCCCCO)n2c(nc3ccccc32)c1C#N,-1.6,-0.08,i,79*,-1
CC(=O)c1nc(N2C(=O)CC(Cc3cc(C)cc(C)c3)C2=O)sc1C (stereo not given),0.15,-0.25,+,-32,0
Cc1cccc(CN2CCN(Cc3ccc(-n4cccn4)cc3)CC2CCO)n1 (stereo not given),2.4,0.03,i,·,-1
Cc1ccc(C(C(=O)NCc2ccco2)N(C(=O)CNC(=O)c2cccs2)c2c(C)cc(C)cc2C)cc1 (stereo not given),-0.49,0.63,+,46,1
Cc1cccc(OCCNc2nc3c(c(=O)n(C)c(=O)n3C)n2C)c1,0.06,4.2*,i,-14,0
Cc1c(Cl)cccc1NC(=S)N1CCc2ccccc2C1,0.98,0.64,i,·,3
O=C(Nc1cccnc1)c1ccc(COc2ccccc2Br)o1,-1.2,-0.57,+,·,0
COc1ccc(-c2ccc(C#N)c(SCC(=O)Nc3sc4c(c3C#N)CCC4)n2)cc1OC,-0.078,-0.48,+,-44,-1
O=C(O)CCC(=O)N1CCN(c2ncccc2C(F)(F)F)CC1,0.11,·,·,·,1
CCOC(=O)N/N=C(\CCC(=O)O)c1cccs1,1.4,-0.15,·,·,3.0*
N#C/C(=C\C=C\c1ccccc1[N+](=O)[O-])c1nc(-c2ccc3c(c2)OCO3)cs1,-0.78,0.99,+,12,1
Clc1ccc(-c2csc(N3CCOCC3)n2)cc1,-0.22,-0.08,i,73*,1
Cc1ccccc1SCc1noc(C(=O)NC(C)C)c1C(=O)O,-0.055,3*,i,-51,2
CCOc1nc(NC(=O)NS(=O)(=O)c2ccccc2F)nc(-c2ccccc2)n1,-0.64,0.85,i,91*,1
C/C(CC1CC2=C(CC1(C)C)C(C)(C)CCC2)=N\NC(N)=S (stereo not given),0.65,-0.88,+,-35,-1
CCOc1ccccc1N/C=C(\C#N)c1nc2ccccc2n1C,0.83,0.93,i,72*,0
O=C(NC(=S)Nc1ccc(S(=O)(=O)Nc2nccs2)cc1)c1cccc(F)c1,0.1,0.46,i,74*,1
N=c1c2c(-c3ccccc3)c(-c3ccccc3)n(Cc3ccccc3)c2ncn1CCCn1ccnc1,-1.3,-0.08,+,·,-1
COc1ccccc1S(=O)(=O)c1ccccc1[N+](=O)[O-],1.7,0.21,i,-42,0
CCn1nc(C)c(CNCc2cn[nH]c2-c2cc3ccccc3o2)c1C,0.94,-0.37,·,·,-2
O=C(Nc1cccc(Cl)c1)c1ccc2c(c1)SC1=NS(=O)(=O)CCN12,-0.51,0.03,i,22,1
CC(C)c1cccc(C(C)C)c1NC(=O)COC(=O)C1=COCCO1,0.61,-1.3,i,·,0
CCN(CC)C(=O)CC(c1ccc(N(C)C)cc1)c1c(O)cc(OC)cc1OC (stereo not given),0.85,0.34,·,·,·
O=C1CN(C(=O)CSc2nc3ccccc3c(=O)n2CCCN2CCOCC2)c2ccccc2N1,0.37,0.12,·,·,0
SMILES,Dynein cargo inh,Ins promoter up,Autophagy mod,INS promoter inh,PERK inhibitor
S=C(N/N=C/c1ccccc1Cl)Nc1cccc(Cl)c1Cl,-1.1,-0.73,·,·,0
CC(=O)N=c1n(C)c2ccccc2n1CCOc1ccccc1,-0.38,-0.09,i,-83,1
Cc1ccc([N+](=O)[O-])cc1S(=O)(=O)Nc1ccc(C(=O)N(C)C)cc1,2.2,-0.87,+,·,0
O=C(O)/C=C/S(=O)(=O)c1ccc2ccccc2c1,-0.95,0.33,·,·,1
N#CC1=C(N)C(C#N)(C#N)[C@H](c2ccncc2)[C@H]2CC3(CC=C12)OCCO3,-0.21,-0.64,i,-24,1
Oc1c(C(Nc2ccccn2)c2cccnc2)cc(Cl)c2cccnc12 (stereo not given),-0.14,-0.41,+,27,0
CC(=O)Oc1ccc(N2C(=O)C3C4C=CC(CO)(O4)C3C2=O)cc1 (stereo not given),0.033,0.35,i,4,1
CCOc1ccccc1NC(=O)N1C2CCCC1CC(NC(=O)C1CC1)C2 (stereo not given),0.46,0.05,+,55,0
COc1ccc(-n2nc([N+](=O)[O-])c(=NCCC3=CCCCC3)n2O)cc1,1.7,-1.1,i,·,0
O=C(CSc1nnc(-c2ccco2)n1-c1ccccc1)N1CCOCC1,0.24,·,i,-3,-1
CCC(=O)N/N=C/c1ccc(-c2ccc([N+](=O)[O-])cc2)o1,1.2,0.2,i,29,1
Cc1ccc(S(=O)(=O)CC(CN2CCOCC2)N2CCOCC2)cc1 (stereo not given),-0.0035,0.1,i,50,0
CCOC(=O)Cn1nc(C)n(-c2ccc(F)cc2)c1=O,-0.71,0.38,i,·,1
Cc1ccc2nc(NCc3ccccc3)[nH]c2c1,0.43,-1.6,+,·,-1
COCCN(C(=S)Nc1cccc(C)c1)C(C)c1cccnc1 (stereo not given),0.33,0.21,i,·,1
O=C(c1ccccc1C(=O)N1CCN(c2ccccc2F)CC1)N1CCN(c2ccccc2F)CC1,1.4,-1,i,0,-1
Cc1ccc(-c2cc(-c3ccco3)c3c(N)c(C(=O)NN)oc3n2)cc1,1.8,3*,·,·,0
Cc1ccc(C)c(N2CCN(CCCNC(=O)Cn3cccc3C(=O)c3ccccc3C)CC2)c1,2.9,-0.45,+,-93,-1
Cc1nnc(SC(C)C(=O)Nc2c(C)n(C)n(-c3ccccc3)c2=O)n1N (stereo not given),-1.3,2,i,18,1
Cc1ccc(CSCC(=O)NCc2cccs2)cc1,0.24,-0.25,i,53,0
COc1cccc(-c2ccc(SCC(=O)c3ccccc3)nn2)c1,-0.94,0.28,i,78*,1
Cn1nnnc1SCCNCc1cccnc1,1.7,-0.05,i,·,3.2*
CN(CCO)c1ncnc2c1sc1nc(N3CCOCC3)c3c(c12)CCC3,-0.32,-1,·,·,-1
O=C(CSc1nc2ccccc2[nH]1)Nc1c(F)c(F)c(F)c(F)c1F,-0.46,1.9,i,-33,0
CCc1cc2c(N=Nc3c(O)[nH]c4ccccc34)ncnc2s1,-0.55,-0.82,+,·,2
O=C(N/N=C/C(Br)=C\c1ccccc1)c1n[nH]c2c1CCC2,2.7,?,+,-39,-1
COc1ccc2nc3sc(C(=O)NCc4cccs4)c(N)c3cc2c1,-0.098,0.24,+,0,0
CCOC(=O)C(Oc1ccc(=O)n(-c2ccccc2)n1)C(C)=O (stereo not given),-0.42,1.1,i,38,1
